TDP2 inh: blocks human TDP2 phosphodiesterase activity; recombinant TDP2, T5PNP hydrolysis, p-nitrophenol absorbance 415 nm; inhibition, % at 12.8 µM; 370,000 tested, 0.34% active; AID 720702;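 active = inhibition above the mean of all tested compounds plus 3 SD, set per campaign, cut at about 25% in these data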
Target sequence (O95551 whole entry, looked up): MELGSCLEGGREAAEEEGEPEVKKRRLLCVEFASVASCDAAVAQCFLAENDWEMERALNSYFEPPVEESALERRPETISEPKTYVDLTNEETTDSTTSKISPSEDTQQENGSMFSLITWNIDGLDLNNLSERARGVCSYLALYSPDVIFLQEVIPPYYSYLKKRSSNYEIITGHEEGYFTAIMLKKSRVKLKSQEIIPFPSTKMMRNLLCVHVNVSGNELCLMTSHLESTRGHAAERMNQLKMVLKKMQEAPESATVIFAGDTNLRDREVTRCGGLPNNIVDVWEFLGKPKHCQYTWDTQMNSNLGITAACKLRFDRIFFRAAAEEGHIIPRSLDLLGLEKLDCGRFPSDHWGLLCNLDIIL
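System: recombinant human TDP2 / Amount: 120 nM TDP2 per well / Also added: 5 mM T5PNP chromogenic substrate / Doses: 12.8 µM single point, 1% DMSO / Incubation: 2 h at 37 °C / Detection: p-Nitrophenol epi absorbance / Evaluation: % inhibition relative to enzyme-containing and enzyme-free wells / Repeats: singlicate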
LEDGF integ inh: blocks HIV-1 LEDGF/p75-dependent DNA integration. 370,000 tested, 0.64% active. TR-FRET IN-LEDGF/p75 DNA integration, Eu/Cy5. inhibition, % at 3.7 µM;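 active = inhibition above the screen-wide mean plus 3 SD, cut at about 13% in these data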;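 note: signal is the Cy5 over europium emission ratio at 671 and 618 nm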
UHRF1 MBD2 ctr: blocks human UHRF1 binding to methylated DNA | inhibition, % at 4.4 µM | UHRF1 binding to methylated oligo, TR-FRET | 370,000 tested, 0.75% active; in the data active = inhibition above about 21%;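 note: UHRF1 SRA domain binding a hemimethylated CpG hairpin DNA probe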
MBD2 inh: inhibitors of human MBD2 binding to methylated oligonucleotide; Q9UBB5; TR-FRET; inhibition, % at 4.4 µM; 370,000 tested, 0.31% active; in the data active = inhibition above about 13%
Each line names hits and unclear results; the compound was inactive in the other large screens. Shown are actives, neighbours in structure and some others; about 1.6% of the full set was active somewhere.

O=C(NCC(c1ccccc1)c1ccccc1)[C@H](Cc1ccccc1)NC1(C(=O)NC2CCCCC2)CCOCC1	none
COc1ccc(C=NOCC(=O)OCC(=O)Nc2ccc(OC)cc2)cc1	UHRF1 MBD2 ctr 28.7
CCO/C=C/C(=O)N(C)CCC#N	UHRF1 MBD2 ctr 100
C=CCN1[C@H](C#N)[C@@H](c2ccc(C#Cc3cccnc3)cc2)[C@H]1CO	none
O=C(/C=C/c1ccco1)Nc1cccc(NC(=O)/C=C/c2ccco2)n1	UHRF1 MBD2 ctr 21
Fc1ccccc1-c1n[nH]c(=S)n1N=Cc1ccc(OCc2ccccc2)cc1	none
O=C(NCCO)c1ccc2nc(-c3ccco3)c(-c3ccco3)nc2c1	TDP2 inh 47.0, LEDGF integ inh 76.8, UHRF1 MBD2 ctr 41.8
Cc1oc(CC(C)C)cc1C(N)=O	UHRF1 MBD2 ctr 26
C[C@@H]1CN([C@@H](C)CO)C(=O)CCCn2nncc2CO[C@H]1CN(C)C(=O)Nc1ccccc1C(F)(F)F	none
COc1ccc(Cl)cc1NC(=O)CSc1nnc(CNC(=O)c2ccco2)o1	UHRF1 MBD2 ctr 22
CC1(C)CC(=O)C=C(NC2=CC3OC(c4ccccc4)OCC3OC2=O)C1 (configuration not stated)	UHRF1 MBD2 ctr 22
COc1cc(NC(=O)c2ccc3c(c2)OCO3)ccc1NC(=O)C(C)C	UHRF1 MBD2 ctr 66
CC1(C)NC(=O)N(CCOCCOc2ccccc2-c2ccccc2)C1=O	UHRF1 MBD2 ctr 27.8
CCOC(=O)CCC(NC(=O)CC(=O)NC(CCC(=O)OCC)C(=O)OCC)C(=O)OCC (configuration not stated)	UHRF1 MBD2 ctr 36
COc1ccc(Cl)cc1Cn1c(C)c(C(=O)NCc2ccc3c(c2)OCCO3)sc1=O	UHRF1 MBD2 ctr 43
CC(=O)CC[C@H]1CC[C@]2(CCCN(C(=O)c3ccco3)C2)O1	none
CN(Cc1ccccc1)C(=O)OCc1cn(Cc2ccccc2F)nn1	none
Cc1cc(NC(=O)CSc2nc(-c3ccccc3Cl)nc3c2c(=O)n(C)c(=O)n3C)no1	UHRF1 MBD2 ctr 23
COc1ccc(C(=O)OCCCN(C)C2CN(Cc3cn(Cc4ccccc4Cl)nn3)S(=O)(=O)C2)cc1OC (configuration not stated)	none
CC1=C2NC(N)=[N+](CC3CC3)C(Cc3ccccc3)[C@@H]2n2c(=O)n(-c3ccccc3)c(=O)n2C1 (some centres not stated)	none
Cc1ccc(N2C(=O)CC(Sc3ncn[nH]3)C2=O)cc1C (configuration not stated)	UHRF1 MBD2 ctr 22.3
Cc1ccc(C)c2[nH]c(=O)c(CN(Cc3ccc4c(c3)OCO4)Cc3nnnn3Cc3ccco3)cc12	LEDGF integ inh 18
c1nc(NCC2CCCC2)c2cc(-c3ccc4c(c3)OCO4)ccc2n1	none
C[C@H](O)[C@@H]1CN2CCc3ccc(N4CCOCC4)cc3[C@@H]2C[C@@H]1N(C)C(=O)c1ccco1	none
Cc1cc2c(c(=O)o1)[C@@]1(C(=O)N(c3ccccc3)c3ccccc31)C1=C(CCCC1=O)O2	none
O=C(c1nc(SCc2ccc([N+](=O)[O-])cc2)n2ccccc12)C(F)(F)F	UHRF1 MBD2 ctr 24
COC(=O)c1ccc2nc(-c3ccc(C)cc3)c(Cc3ccccc3OC)n2c1	none
Cc1nn(-c2ccccc2)c2c1C(c1ccncc1)C(C#N)=C(N)O2 (configuration not stated)	none
O=[N+]([O-])c1cccnc1C1OCCO1	none
O=C(CCNC(=O)c1ccc(Br)cc1)Nc1cccc(S(=O)(=O)N2CCCC2)c1	UHRF1 MBD2 ctr 36
N#C[C@@H]1N[C@H](CO)[C@@H]1c1ccccc1	none
O=C(NC1CCCCN(Cc2cccc(C(F)(F)F)c2)C1=O)C1C2CC3CC(C2)CC1C3 (configuration not stated)	none
COC(=O)c1ccc(OC(=O)/C=C/c2ccco2)cc1	none
CCCCn1nnnc1C1c2ccccc2OCC(=O)N1Cc1ccc2c(c1)OCO2 (configuration not stated)	none
COc1ccc(Cl)cc1NC(=O)CN(C)C(=O)c1cc(-c2ccncc2)nc2ccccc12	LEDGF integ inh 16.1
O=c1oc2ccccc2cc1-c1csc(Cc2nc(-c3ccc(Cl)cc3)cs2)n1	none
Cc1ccc(S(=O)(=O)N2C[C@]3(O)C[C@@H]4C(=O)N(c5ccccc5)C(=O)[C@@H]4C[C@]3(OC(=O)NCc3ccccc3)C2)cc1	UHRF1 MBD2 ctr 23
O=C(Cc1ccc(Cl)cc1)NCc1ccccc1Cl	none
COc1cc(N)c(C(=O)c2nccc3cc(OC)c(OC)cc23)cc1OC	none
CCCC#Cc1cnc2c(c1)C(=O)N([C@H](C)CO)C[C@H](C)[C@@H](CN(C)C(=O)CCN1CCCCC1)O2	UHRF1 MBD2 ctr 24
Cn1ccnc1C(=O)c1cc(SCC(=O)NCc2ccccc2)nc2ccccc12	UHRF1 MBD2 ctr 26.1
COc1ccc(S(=O)(=O)Nc2cccc(S(=O)(=O)N(C)C)c2)cc1[N+](=O)[O-]	UHRF1 MBD2 ctr 23
C[C@@H]1CN([C@@H](C)CO)C(=O)CCCn2nncc2CO[C@@H]1CN(C)C(=O)Nc1ccccc1C(F)(F)F	UHRF1 MBD2 ctr 21.8
Cn1c(SCC(=O)NC2CCCCCC2)nnc1-c1ccco1	none
COc1ccc(/C=C(\NC(=O)c2ccccc2)C(=O)N2CCCCC2)cc1OC	UHRF1 MBD2 ctr 55.6
COc1ccccc1CNC(=O)c1ccc(-c2ccccc2)cc1	UHRF1 MBD2 ctr 26.2
COC(=O)C1=C(C)NC(C)=C(C(=O)OC)C(N2C(=O)CCC2=O)C1 (configuration not stated)	none
CCOC(=O)[C@@]12CCCC3=C1N(CCC3)C(=O)[C@H]2CC(=O)N1CCN(C(=O)c2ccco2)CC1	none
Cc1[nH]c2ccccc2c1CN1CCc2ccccc2C1	UHRF1 MBD2 ctr 21.1, MBD2 inh 13.6
FC(F)(F)c1ccccc1NC(=S)NC1CCN(Cc2ccccc2)CC1	UHRF1 MBD2 ctr 37
O=C(Nc1nc(-c2ccco2)c(-c2ccco2)s1)c1c(F)cccc1Cl	LEDGF integ inh 48
C/C=C/C=C\C(=O)Nc1cccc(C2=NOC3(C2)C[C@H](C(N)=O)N(C(=O)CC#N)C3)c1 (some centres not stated)	MBD2 inh 19
CCOc1ccc(C(=O)NCC(=O)Nc2ccc3c(c2)OCO3)cc1OCC	none
C/C=C\C=C/C(=O)Nc1cccc(C2=NOC3(C2)C[C@H](C(N)=O)N(C(=O)CC)C3)c1 (some centres not stated)	none
COc1ccc(/C=C/C(=O)c2ccc3c(c2)OCO3)cc1OC	none
CCOC(=O)CC1(Cc2ccccc2)Oc2ccccc2O1	none
C[C@H](CO)N1C[C@H](C)[C@@H](CN(C)C(=O)Nc2ccccc2)Oc2ncc(C#CC3CCCCC3)cc2C1=O	UHRF1 MBD2 ctr 22
COCCN1CC(CNC(=O)c2cc(COc3ccc(C)c(C)c3)on2)CC1=O (configuration not stated)	UHRF1 MBD2 ctr 21
COc1ccc(OC)c(CN2CCC(C(=O)N(C)CCc3ccc(OC)c(OC)c3)CC2)c1	none
Cc1ccc(NC(=O)c2cnccn2)c(C)c1	none

Screening results as filed in PubChem BioAssay.
